# Screening data deposited in PubChem BioAssay by several laboratories.
# Apaf-1 inh – inhibitors of human Apaf-1 apoptosome, primary screen, biochemical, DEVD-Rh110 fluorescence, uHTS. Apoptotic protease-activating factor 1 (Homo sapiens), O14727. reconstituted apoptosome caspase-3 activity. inhibition, % at 20 µM. 330,000 compounds, 0.71% hits; active = inhibition of at least 40% at 20 µM;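 also: plate controls were DMSO wells for no effect and DEVD-CHO caspase inhibitor wells for full effect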
#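 System: Apoptosome proteins | Medium: Hepes pH 7.5 with detergent and BSA | Also added: Cytochrome c trigger plus (Z-DEVD)2-Rh110 caspase-3 substrate | Incubation: 30 min compound preincubation, 50 min activation, room temperature | Detection: Rhodamine 110 fluorescence at Ex 480/Em 540 nm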
# SUMO HTRF inh – inhibitors of in vitro SUMOylation cascade, primary screen, biochemical, HTRF, uHTS | HTRF SUMOylation assay, SAE1/SAE2 + UBC9 | inhibition, % at 35 µM | AID 2006, 2009 | 290,000 compounds, 0.36% hits; in the data active = inhibition above about 50%, passing the limit was not always enough
# GSTO1 inh – inhibitors of recombinant GSTO1, primary screen, counter-screen for RBBP9 inhibitor project, biochemical, fluorescence polarization | activity-based probe fluorescence polarization | 300,000 compounds, 1.1% hits | inhibition, % at 5.96 µM | Glutathione S-transferase omega-1 (Homo sapiens), P78417;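 active = inhibition above the campaign mean inhibition plus 3 SD, cut at about 35% in these data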;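 also: 0% = GSTO1-1 with DMSO and 100% = wells lacking GSTO1-1 enzyme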
# Target sequence (P78417 whole entry, looked up): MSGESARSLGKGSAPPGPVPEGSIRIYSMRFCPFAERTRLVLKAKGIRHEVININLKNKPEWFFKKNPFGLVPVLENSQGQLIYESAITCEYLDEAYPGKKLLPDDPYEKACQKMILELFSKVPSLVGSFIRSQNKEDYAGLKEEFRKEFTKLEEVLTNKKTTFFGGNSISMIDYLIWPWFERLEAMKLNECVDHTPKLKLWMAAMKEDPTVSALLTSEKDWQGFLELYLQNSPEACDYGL
# JMJD2C inh – inhibitors of GASC-1 histone demethylase, primary screen, biochemical, fluorescence, DELFIA europium; Lysine-specific demethylase 4C (Homo sapiens), Q9H3R0; GST-JMJD2C(1-420) H3K9me3 demethylation; inhibition, % at 2.35 µM; 330,000 compounds, 0.069% hits; AID 2099, 2009;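 active = more than half of a compound's replicate wells show inhibition beyond 50%, single wells judged on their own value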;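 also: signal counts dimethyl H3K9 product captured on neutravidin plate; 0% = median of DMSO wells and 100% = 0.3 times that DMSO median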
# TDP2 inh – human TDP2 enzyme inhibitors, primary screen, biochemical, epi absorbance, recombinant enzyme; Tyrosyl-DNA phosphodiesterase 2 (Homo sapiens), O95551; T5PNP hydrolysis, p-nitrophenol absorbance 415 nm; inhibition, % at 12.8 µM; 370,000 compounds, 0.34% hits; AID 720702, 2013;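 active = inhibition above the mean of all tested compounds plus 3 SD, set per campaign, cut at about 25% in these data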;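 also: 0% = DMSO with enzyme and 100% = buffer with substrate but no TDP2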
#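 System – recombinant human TDP2 · Quantity – TDP2 enzyme at 120 nM final · Doses – single concentration, 12.8 µM nominal, with 1% DMSO · Incubation – 2 h at 37 °C · Measured by – epi absorbance of p-nitrophenol freed from T5PNP by hydrolysis · Read-out – % inhibition relative to enzyme-containing and enzyme-free wells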
# PAD4 inh – human PAD4 inhibitors, primary screen, biochemical, fluorescence polarization, 1536-well format; recombinant PAD4, RCA probe fluorescence polarization; 330,000 compounds, 0.41% hits; Protein-arginine deiminase type-4 (Homo sapiens), Q9UM07; inhibition, % at 6.36 µM;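 active = percent inhibition above a cutoff equal to the mean of all tested compounds plus 3 SD, cut at about 15% in these data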;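 also: 0% = PAD4 with RCA probe and DMSO and 100% = probe without PAD4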
# TDP2 confirm – human TDP2 enzyme inhibitors, retest, confirmation, biochemical, epi absorbance, recombinant enzyme. shares compounds with TDP2 inh. absorbance read-out. inhibition, % at 12.8 µM. 1,100 compounds, 22% hits; in the data active = inhibition above about 25%;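 also: 0% = vehicle with enzyme and 100% = no enzyme buffer only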
# The depositor's hits bear a star; x = no result shown. Shown are actives, neighbours in structure and some others; about 1.6% of the full set was active somewhere.
SMILES,Apaf-1 inh,SUMO HTRF inh,GSTO1 inh,JMJD2C inh,TDP2 inh,PAD4 inh,TDP2 confirm
COC(=O)C1C(c2ccccc2)CC2CCC1N2C (configuration not stated),x,x,x,x,9,x,x
O=C1NC(=O)C(=Cc2ccccc2Oc2ccc(F)cc2)C(=O)N1,x,20,x,x,-12,x,x
Cn1cc(P(=S)(c2ccccc2)c2ccccc2)c2ccccc21,x,x,x,x,-1,x,x
COc1ccccc1CN1CCN(C(=O)COc2ccc3ccccc3c2)CC1,11,8,2,-14,25*,-2,6
Cc1cc(OCC(=O)NCc2ccncc2)c2c3c(c(=O)oc2c1)CCC3,7,5,-3,34,26*,-3,5
O=C(NCCN1CCC2(CC1)C(=O)NCN2c1ccccc1)c1cccc2c1-c1ccccc1C2=O,x,x,x,x,11,x,x
CN1C(=O)C(=Cc2ccccc2Oc2ccc(Cl)c(F)c2)C(=O)N(C)C1=O,5,-18,6,-2,25*,4,7
